# Bioassay records as filed in PubChem BioAssay.
# Exocytosis inh – lytic granule exocytosis inhibition; TALL-104 LAMP-1 surface exposure, flow cytometry; cells stimulated with thapsigargin and PMA; inhibition, % at 10 µM; 360,000 tested, 0.66% active;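 active = inhibition above about 55%, limit read from the data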
# MC4R ag barr – human MC4R agonism via beta-arrestin | P32245 | U2OS MC4R beta-arrestin complementation, luminescence; percent of melanotan II response, DMSO zero | activation, % at 8.9 µM | 360,000 tested, 0.98% active | AID 540308;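 active = activation above a per-plate cutoff, the mean activation of sample wells on that plate plus 3 SD, cut at about 8% in these data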
# Target sequence (P32245 whole entry, looked up): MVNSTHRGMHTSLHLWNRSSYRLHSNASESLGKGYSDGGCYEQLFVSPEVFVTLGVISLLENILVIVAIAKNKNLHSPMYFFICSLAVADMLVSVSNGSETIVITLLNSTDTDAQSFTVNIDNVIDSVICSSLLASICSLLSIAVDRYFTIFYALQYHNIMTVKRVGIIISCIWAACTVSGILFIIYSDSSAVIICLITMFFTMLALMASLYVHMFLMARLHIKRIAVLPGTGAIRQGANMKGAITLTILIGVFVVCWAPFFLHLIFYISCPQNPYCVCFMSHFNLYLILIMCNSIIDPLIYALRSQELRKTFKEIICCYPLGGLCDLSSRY
# Tb MetRS inh – Trypanosoma brucei MetRS inhibition | purified T. brucei MetRS, ATP depletion, Kinase-Glo luminescence | inhibition, % at 11.9 µM | 360,000 tested, 0.4% active | AID 624268;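 active = inhibition above a per-plate cutoff of the control wells' mean inhibition plus 3 SD, cut at about 5.5% in these data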
#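 Test system: purified T. brucei MetRS enzyme. Also added: ATP, methionine and E. coli bulk tRNA substrates. Compound: 11.9 µM single point. Schedule: 15 min enzyme-compound preincubation, 2 h reaction, 10 min detection, 25 °C. Signal: luciferase luminescence of residual ATP, Kinase-Glo. Evaluation: percent inhibition versus plate control medians. Controls: DMSO wells, low control.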
# MC4R antagonist – human MC4R antagonism in cAMP assay | P32245 | AID 540295 | inhibition, % at 6.5 µM | 360,000 tested, 0.48% active | MC4R-expressing cells, MTII-stimulated cAMP, LANCE TR-FRET;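 active = inhibition above its plate's cutoff, the mean of tested wells on that plate plus 3 SD, cut at about 29% in these data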
#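 System: U2OS cells stably expressing human melanocortin 4 receptor (MC4R). Reagent: Melanotan II challenge after compound preincubation. Doses: 6.5 µM. Times: 30-min compound, 1-h challenge, 1-h detection, room temperature. Measured by: TR-FRET with Eu-cAMP and labeled anti-cAMP, 671 nm. Replicates: singlicate.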
# ABCB6 inh MLPCN – human ABCB6 transporter inhibition | Q9NP58 | K562-ABCB6 porphyrin accumulation, flow cytometry, 1 h; stronger effect = lower value | fluorescence ratio to DMSO, % at 10 µM | 360,000 tested, 0.19% active;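 active = fluorescence ratio to DMSO below 75%, the collection mean minus 3 SD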;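 also: signal is porphyrin accumulated inside mitochondria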
# iPSC survival up – enhancers of human iPSC single-cell survival. hiPSC single-cell survival, ATPlite luminescence; 100% = ROCK inhibitor wells, 0% = DMSO. survival enhancement, % at 20 µM. 360,000 tested, 0.044% active. AID 602274; in the data active = survival enhancement above about 18%;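 also: cells exposed to compounds for 16 hours before the ATP read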
# Exocytosis CP01 – lytic granule exocytosis inhibition; shares compounds with Exocytosis inh; TALL-104 cells, LAMP-1 externalization, flow cytometry; stimulated with PMA plus thapsigargin; inhibition, % at 10 µM; 1,500 tested, 11% active; in the data active = inhibition above about 60%
# A number is an active result; - = inactive; . = no result given. Compounds with a hit are over-represented: about 2.6% of the library has one in this group of screens.
SMILES,Exocytosis inh,MC4R ag barr,Tb MetRS inh,MC4R antagonist,ABCB6 inh MLPCN,iPSC survival up,Exocytosis CP01
COc1cccc(-c2nc3nc(C)cc(C)n3c2NCc2ccccc2)c1,-,.,-,.,-,-,.
COc1ccc(OC)c(Nc2c3c(nc4ccccc24)CCC3)c1,58,-,-,-,-,-,-
N#Cc1cccc2c1-c1ccccc1/C2=N/NC(N)=O,-,-,-,-,-,-,.
O=C(O)CCC(=O)NNC(=O)CCC(=O)Nc1ccccc1,-,-,-,-,-,-,.
O=C(Cc1ccccc1Cl)c1ccccc1,-,-,-,-,-,-,.
C[C@@H]1CN([C@@H](C)CO)C(=O)c2cc(NC(=O)Nc3ccc4c(c3)OCO4)ccc2O[C@H]1CN(C)S(=O)(=O)c1cn(C)cn1,64,-,-,-,-,-,-
COC(=O)c1cn(C(=O)c2cc(Br)ccc2Cl)c2ccccc12,72,-,-,-,-,-,-
NC(=O)c1ncn([C@@H]2O[C@H](CNCc3cccn3-c3ccncc3)[C@@H](O)[C@H]2O)n1,-,-,-,-,-,-,.
C=CC[C@@H](CC(=O)N(CCO)Cc1ccccc1)C(=O)NCCOC(=O)[C@H](CC=C)CC(=O)OC(C)(C)C,-,-,-,-,-,-,.
COc1ccccc1CNC(c1ccccc1)c1ccccc1,-,-,-,-,-,-,.
CCN(CC(=O)NCc1ccc(Cl)cc1)C(=O)CCOc1ccccc1C,80,-,-,-,-,-,-
O=C(/C=C/Sc1ccc(C(F)(F)F)cn1)c1ccccc1,64,-,-,-,-,-,-
COc1ccc(N(CC(=O)Nc2cc(C)on2)S(=O)(=O)c2cc(C)ccc2C)cc1,57,-,-,-,-,-,-
Cc1ccc(C)c(CN2CCC(CNC(=O)Nc3ccc(Cl)cc3)CC2)c1,66,-,-,-,-,-,-
Cc1ccccc1NC(=O)c1cn(-c2ccccc2)nc1-c1ccccc1,-,-,-,-,-,-,.
CCc1ccc(C(=O)Cn2ncc(Cl)c(Cl)c2=O)cc1,-,-,-,-,-,-,.
O=C(COc1ccccc1)Nc1cc(C(F)(F)F)ccc1N1CCCC1,74,-,-,-,-,-,-
Cc1cc(Nc2cccc(Cl)c2)c2ccccc2n1,78,-,-,-,-,-,-
O=C(c1c(F)cccc1Cl)N(Cc1ccco1)C1CCS(=O)(=O)C1 (centres undefined),-,-,-,-,-,-,.
CC(=O)Nc1ccc(NC(=O)CCc2c(C)noc2C)cc1,-,-,-,-,-,-,.
COc1ccccc1C(OC(=O)c1cccs1)C(=O)NCC1CCCO1 (centres undefined),61,-,-,-,-,-,-
O=S(=O)(c1ccccc1)c1nnn2c1nc(NC1CCN(Cc3ccccc3)CC1)c1cc(Cl)ccc12,64,-,-,-,-,-,69
Cc1ccc(S(=O)(=O)CCC(=O)c2ccc(O)cc2O)cc1,104,-,-,-,-,-,-
Cc1ccccc1OCC(O)CN(Cc1ccccc1O)C1CCCCC1 (centres undefined),68,-,-,-,-,-,-
O=C(Cc1cccs1)Nc1nc(-c2ccc(F)cc2F)cs1,64,-,-,-,-,-,-
SMILES,Exocytosis inh,MC4R ag barr,Tb MetRS inh,MC4R antagonist,ABCB6 inh MLPCN,iPSC survival up,Exocytosis CP01
COC(=O)[C@]1(Cc2ccccc2)N[C@H](CN(C)C(=O)Nc2ccc(OC)cc2)[C@@H]2C(=O)N(C)C(=O)[C@@H]21,-,-,-,-,-,-,.
COC(=O)CN1C(=O)[C@H]2[C@@H](C3CC3)N3C(=O)CN(CCO)C(=O)[C@@]3(Cc3ccccc3)[C@H]2C1=O,-,-,-,-,-,-,.
CC(=O)N1CCSc2ccc(S(=O)(=O)NCCc3ccc(C)cc3)cc21,62,-,-,-,-,-,-
CCCCCCN1C[C@@H](n2cc(-c3ccc(F)cc3)nn2)[C@H](O)C[C@@H]1c1ccc(Cl)cc1,-,-,-,-,-,-,.
COC(=O)c1cn(CCOc2ccc(C)cc2)c2ccccc12,-,-,-,-,-,-,.
CCOc1ccccc1N(CC(=O)NC1CCCCC1)S(=O)(=O)c1ccccc1,70,-,-,-,-,-,-
O=C(NCCCN1CCN(Cc2ccccc2Cl)CC1)Nc1ccccc1,-,-,-,-,-,-,.
CCOC(=O)N=Nc1c(O)n(C)c2ccccc12,-,-,-,-,-,-,.
COc1ccc(Br)cc1CNC(=O)C1CCCN(S(=O)(=O)N2CC(C)CC(C)C2)C1 (centres undefined),70,-,-,-,-,-,-
CC1CCN(CCCNC(=O)c2cc3c(s2)-c2ccccc2OC3)CC1,-,-,-,-,-,-,.
CC1=C(C(=O)Nc2ccccc2)C2(CCCCC2)C(C#N)=C(S)N1,-,-,-,-,-,-,.
CCOC(=O)c1nn(-c2ccc(C)c(C)c2)c(=O)c(C#N)c1C,-,-,-,-,-,-,.
COc1ccc(Cl)cc1NS(=O)(=O)c1c(C)[nH]c(C)c1C(=O)N1CCCCC1,-,-,-,-,-,-,.
C[C@H](c1ccccc1)N1C[C@H](COCc2ccccc2)Oc2cc(N3CC[C@H](N(C)C)C3)ccc2S1(=O)=O,68,.,-,.,-,-,-
COc1ccccc1CNC(=O)c1sccc1-c1ccccc1,66,-,-,-,-,-,-
CCN(CC)CCCNc1ccc(-c2nnc(-c3ccc(OCC(C)C)cc3)o2)cn1,62,-,-,-,-,-,95
O=C(CN1C(=O)NC2(CCCCCC2)C1=O)NCCc1ccccc1,-,-,-,-,-,-,.
COc1cccc(CN2CCN(C(=O)c3ccco3)CC2)c1,87,-,-,-,-,-,-
Cc1ccc(C2NC(=S)NC3=C2C(=O)CCC3)cc1 (centres undefined),-,-,-,-,-,-,.
CCOC(=O)Cn1c(COc2ccccc2OC)[n+](C)c2ccccc21,-,-,-,-,-,-,.
S=C(NCc1ccc(Cl)cc1)NC1CCN(Cc2ccccc2)CC1,-,-,-,-,-,-,.
Fc1ccc(Nc2nc(NCc3ccco3)c3ccccc3n2)cc1,86,-,-,-,-,-,-
CC(C)COc1ccc(-c2nnc(-c3ccco3)o2)cc1,-,-,-,-,-,-,.
O=[N+]([O-])c1ccc(N2CCN(CC3CCCCC3)CC2)cc1,63,-,-,-,-,-,-
